Screens from PubChem.
OX1R antag-1: human HCRTR1 antagonism; CHO/OX1R cells, Fluo-8 calcium fluorescence, orexin A; inhibition, % at 5 µM; 0.43% of 330,000 active; AID 434989;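 active means inhibition above its plate's threshold, mean inhibition of all tested compounds on the plate plus 3 SD, cut at about 37% in these data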;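 further: 0% = orexin A challenge wells and 100% = SB-334867-A antagonist wells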
TAAR1 agonist: agonists of human TAAR1; CHO RD-HGA16 TAAR1, Fluo-8 calcium fluorescence; vehicle wells 0%, saturating PEA agonist 100%; AID 624467; Q96RJ0; activation, % at 3 µM; 0.99% of 360,000 active;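 active means activation above the mean activation of all test compounds in the run plus 3 SD, cut at about 38% in these data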
Target sequence (Q96RJ0 whole entry, looked up): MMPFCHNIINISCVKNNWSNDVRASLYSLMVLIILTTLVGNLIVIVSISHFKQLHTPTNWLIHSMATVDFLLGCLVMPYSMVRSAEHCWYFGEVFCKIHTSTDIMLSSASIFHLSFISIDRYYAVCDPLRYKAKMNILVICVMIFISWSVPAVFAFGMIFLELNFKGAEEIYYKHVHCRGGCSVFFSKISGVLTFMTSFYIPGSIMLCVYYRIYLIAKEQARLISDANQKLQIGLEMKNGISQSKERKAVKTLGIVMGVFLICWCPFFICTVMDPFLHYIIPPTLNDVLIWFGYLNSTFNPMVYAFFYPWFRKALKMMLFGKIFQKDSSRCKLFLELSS
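Test system: RD-HGA16 (CHO) cells co-expressing Gα16 and hTAAR1; dosing: one-point dosing at 3 µM (nominal); timing: 17-24 h seeding, 75 min 37 °C dye, 30 min RT; signal: kinetic Fluo-8 calcium fluorescence; read-out basis: % activation relative to PEA EC100 response; controls: DMSO and PEA EC100; replicates: n 1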
CHO parental Ca: counter-screen for OX1R antagonists: effect in parental CHO cells; parental CHO-K1, ATP-induced calcium, Fluo-8 fluorescence; inhibition, % at 5.6 µM; 0.63% of 330,000 active;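 active means inhibition above that plate's mean sample inhibition plus 3 SD, cut at about 26% in these data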;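 further: 0% = ATP-challenged DMSO wells and 100% = DMSO wells without ATP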
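Material: parental CHO cells / Compound: single nominal dose of 5.6 µM per compound / Signal: Fluo-8 fluorescence / Replicates: singlicate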
GPR7 antag: blocks human GPR7 receptor signaling; P48145; GPR7-expressing cells, fluorescence antagonist assay; inhibition, % at 4.4 µM; 1.1% of 290,000 active; AID 1861; in the data active means inhibition above about 16%, passing the limit was not always enough;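 further: cells stimulated with the agonist NPW; 0% = agonist with vehicle and 100% = vehicle without agonist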
Target sequence (P48145 whole entry, looked up): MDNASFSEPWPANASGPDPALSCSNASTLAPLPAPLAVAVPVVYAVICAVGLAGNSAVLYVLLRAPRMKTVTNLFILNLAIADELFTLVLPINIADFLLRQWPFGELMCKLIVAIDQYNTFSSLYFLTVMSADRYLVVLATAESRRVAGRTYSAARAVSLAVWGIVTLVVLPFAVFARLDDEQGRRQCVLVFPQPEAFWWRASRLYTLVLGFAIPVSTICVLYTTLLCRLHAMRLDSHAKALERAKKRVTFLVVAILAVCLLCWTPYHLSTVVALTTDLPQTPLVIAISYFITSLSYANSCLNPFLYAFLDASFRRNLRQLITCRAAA
OX1R antag-2: blocks the human orexin 1 receptor. OX1R-expressing cells, FRET antagonist read-out. O43613. 1.8% of 330,000 active. inhibition, % at 6.6 µM; in the data active means inhibition mostly above about 38%, no sharp cut-off; inactive means mostly below about 40%;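 further: 0% = agonist challenge alone and 100% = reference antagonist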
TAAR1 antagonist: human TAAR1 antagonism; Q96RJ0; CHO RD-HGA16 TAAR1, Fluo-8 calcium fluorescence, antagonist; inhibition, % at 3 µM; 1.5% of 360,000 active;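 active means inhibition above a per-plate cutoff, the mean inhibition of test compounds on that plate plus 3 SD, cut at about 49% in these data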;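 further: 0% = DMSO plus EC80 beta-PEA response and 100% = DMSO alone without agonist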
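test system = CHO RD-HGA16 cells bearing hTAAR1 | replication = singlicate | controls = DMSO-only wells and EC80 β-PEA-stimulated wells | reagent = EC80 β-phenethylamine stimulus | read-out basis = percent inhibition of PEA-evoked calcium signal, max/basal emission ratio | schedule = seeding 17-24 h prior, 75-min 37 °C, 30-min RT dye loading | signal = kinetic Fluo-8 calcium fluorescence measurement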
TAAR1 ag confirm: human TAAR1 agonism, confirmed; shares compounds with TAAR1 agonist; CHO RD-HGA16 TAAR1, Fluo-8 calcium fluorescence; scaled: DMSO 0%, maximal phenethylamine 100%; activation, % at 3 µM; 82% of 2,400 active;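 active means activation above a cutoff set at the run's mean compound activation plus 3 SD, cut at about 39% in these data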
Ga16 ag counter: nonselective agonism, TAAR1 counter-screen | activation, % at 3 µM | CHO-Ga16 parental, Fluo-8 calcium fluorescence; normalized to maximal ATP response, DMSO zero | 50% of 2,400 active | shares compounds with TAAR1 agonist;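 active means activation above the run cutoff, the mean activation over all tested wells plus 3 SD, cut at about 12% in these data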;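 further: 0% = DMSO wells and 100% = maximal ATP response on the peak over basal ratio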
TAAR1 desens: counter-screen for human TAAR1 agonists: agonists that desensitize TAAR1; shares compounds with TAAR1 agonist; CHO RD-HGA16 hTAAR1, Fluo-8 calcium, beta-PEA response inhibition; inhibition, % at 3 µM; 46% of 2,400 active; AID 651951;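 active means inhibition above the run cutoff, the mean inhibition of all test compounds plus 3 SD, cut at about 49% in these data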;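 further: beta-PEA stimulus applied at its EC80; loss of beta-PEA calcium signal after compound pretreatment read as receptor desensitization; 0% = DMSO with beta-PEA at EC80 and 100% = DMSO alone without agonist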
Ga16 antag count: counter-screen for TAAR1 agonists: nonselective Ga16 antagonists | shares compounds with TAAR1 agonist | CHO-Ga16 ATP-induced calcium, Fluo-8 fluorescence | inhibition, % at 3 µM | AID 651952 | 39% of 2,400 active;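 active means inhibition above the plate's mean compound inhibition plus 3 SD, computed per plate, cut at about 22% in these data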;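 further: 0% = EC80 ATP with DMSO and 100% = DMSO wells without ATP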
An asterisk follows results filed as active. The list is not random: actives were taken first. Their share in the collection is about 4.5%.

`Cc1c(C(=O)NCCc2ccccc2)oc2ccc(S(=O)(=O)N3CCC4(CC3)OCCO4)cc12` gave OX1R antag-1 27, TAAR1 agonist 93*, CHO parental Ca -5, GPR7 antag 15, OX1R antag-2 53, TAAR1 antagonist 77*, TAAR1 ag confirm 92*, Ga16 ag counter 12*, TAAR1 desens 89* and Ga16 antag count 36*.
For Cc1ccc(O)c(C(=O)CC(=O)c2ccc(Cl)cc2)c1 the results were OX1R antag-1 -15, TAAR1 agonist 54*, CHO parental Ca -21, GPR7 antag 0, OX1R antag-2 12, TAAR1 antagonist 20, TAAR1 ag confirm 43*, Ga16 ag counter 23*, TAAR1 desens 51* and Ga16 antag count 37*.
`Nc1cc2c(cc1Cl)-c1ccccc1C2=NO` gave TAAR1 agonist 22 and TAAR1 antagonist 14.
Screening CCOc1ccc(N2C(=O)c3ccc(C(=O)OCC(=O)N(CC)C4CCS(=O)(=O)C4)cc3C2=O)cc1 (stereo not drawn) returned OX1R antag-1 -9, TAAR1 agonist 11, CHO parental Ca 1, GPR7 antag -4, OX1R antag-2 17 and TAAR1 antagonist 10.
`COc1cc2c(c(OC)c1OC)C1(CCCCC1)CC2NCC=C(C)C` (stereo not drawn) gave TAAR1 agonist 50*, TAAR1 antagonist 0, TAAR1 ag confirm 12, Ga16 ag counter 1, TAAR1 desens -10 and Ga16 antag count 1.
`COCC(C)N1C(=O)Cc2c1nc(N)c1c(N)nc(N3CCN(c4ccccc4F)CC3)c(C#N)c21` (stereo not drawn) gave OX1R antag-1 -5, TAAR1 agonist 52*, CHO parental Ca -16, GPR7 antag 0, OX1R antag-2 35, TAAR1 antagonist 49*, TAAR1 ag confirm 49*, Ga16 ag counter 25*, TAAR1 desens 63* and Ga16 antag count 45*.
`CCOc1ccc(S(=O)(=O)Nc2cccc(C(=O)N3CCN(c4ccccc4O)CC3)c2)cc1` gave OX1R antag-1 -11, TAAR1 agonist 11, CHO parental Ca -28, OX1R antag-2 0 and TAAR1 antagonist 36.
`Nc1sc2c(c1C(=O)NCCc1ccccc1)CCC2` gave OX1R antag-1 -36, TAAR1 agonist 54*, CHO parental Ca -6, GPR7 antag -2, OX1R antag-2 5, TAAR1 antagonist 29, TAAR1 ag confirm 81*, Ga16 ag counter 3, TAAR1 desens 61* and Ga16 antag count 7.
`CCc1ccc2oc(=O)cc(CN3CCCCC3)c2c1` gave OX1R antag-1 -15, TAAR1 agonist 11, CHO parental Ca -12, GPR7 antag 0, OX1R antag-2 -5 and TAAR1 antagonist 3.
Screening C[C@H]1CN[C@H](CCO)/C1=C\c1ccccc1 returned TAAR1 agonist 47*, TAAR1 antagonist 7, TAAR1 ag confirm 61*, Ga16 ag counter 0, TAAR1 desens 18 and Ga16 antag count 10.
Screening C#CC1(O)CCC2C3CCC4=Cc5oncc5CC4(C)C3CCC21C (stereo not drawn) returned TAAR1 agonist 51*, TAAR1 antagonist 65*, TAAR1 ag confirm 62*, Ga16 ag counter 31*, TAAR1 desens 70* and Ga16 antag count 35*.
For C=CCC[C@@H](Cc1ccc(F)cc1)C(=O)OC[C@H](Cc1c[nH]c2ccccc12)NC(=O)[C@@H](CC=C)CC(=O)NCCO the results were OX1R antag-1 28, TAAR1 agonist 74*, CHO parental Ca 7, OX1R antag-2 6, TAAR1 antagonist 80*, TAAR1 ag confirm 52*, Ga16 ag counter 30*, TAAR1 desens 76* and Ga16 antag count 51*.
Screening Cc1ccc(Cl)cc1N1CCN(S(C)(=O)=O)CC1 returned OX1R antag-1 -21, TAAR1 agonist 0, CHO parental Ca -7, GPR7 antag 14, OX1R antag-2 6 and TAAR1 antagonist 0.
Screening O=C(O)c1ccc(NC(C(=O)c2ccccc2)c2ccccc2)cc1 (stereo not drawn) returned TAAR1 agonist 3 and TAAR1 antagonist -5.
CCOc1ccccc1NC(=O)COC(=O)c1c(CC)noc1C was read as TAAR1 agonist 1 and TAAR1 antagonist -1.
Screening CCOC(=O)C1CN(S(=O)(=O)c2ccc(C)cc2)c2ccccc2O1 (stereo not drawn) returned OX1R antag-1 -6, TAAR1 agonist 1, CHO parental Ca -4, GPR7 antag 18, OX1R antag-2 9 and TAAR1 antagonist -23.
Screening COc1ccc(OCC(=O)Nc2c(C(=O)N3CCN(C)CC3)oc3ccccc23)cc1 returned OX1R antag-1 -50, TAAR1 agonist 9, CHO parental Ca -31, GPR7 antag -7, OX1R antag-2 13 and TAAR1 antagonist 27.
Screening COc1cccc(NC(=O)CCS(=O)(=O)c2cccs2)c1 returned OX1R antag-1 -4, TAAR1 agonist 11, CHO parental Ca 5, GPR7 antag 3, OX1R antag-2 7 and TAAR1 antagonist 7.
CCCCCCCCN1C(=O)[C@H](CC(=O)NCCc2ccccc2OC)C[C@@]2(C(=O)OC)CC(C)(C)CC=C12 was read as TAAR1 agonist 44*, TAAR1 antagonist -40, TAAR1 ag confirm 60*, Ga16 ag counter 3, TAAR1 desens 24 and Ga16 antag count 13.
`Nc1sc2c(c1C(=O)NCCc1ccccc1)CCCC2` gave TAAR1 agonist 76*, TAAR1 antagonist 64*, TAAR1 ag confirm 90*, Ga16 ag counter 2, TAAR1 desens 79* and Ga16 antag count 8.
`COc1ccc(NC(=O)c2ccc(C(=O)c3ccccc3)o2)cc1` gave OX1R antag-1 5, TAAR1 agonist 67*, CHO parental Ca -4, GPR7 antag 2, OX1R antag-2 23, TAAR1 antagonist 57*, TAAR1 ag confirm 6, Ga16 ag counter 8, TAAR1 desens 23 and Ga16 antag count 15.
